Measurements published in ChEMBL document CHEMBL5036331 (J Med Chem, 2021).
Values after ≈ are worked out from the molar mass of the structure shown.

Columns and labels:
[1] = Metabolic stability in Wistar-Han rat hepatocytes at 1 uM measured for 2 to 90 mins by LC-MS/MS; type: ADME, cell-based, Hepatocyte; conditions: time 2-90 min
[2] = Clearance in Wistar-Han rat hepatocytes at 1 uM measured for 2 to 90 mins by LC-MS/MS; type: ADME, cell-based, Hepatocyte; conditions: time 2-90 min; for CLhep predicted at 1 µM: Wistar-Han
A2780 = experiment: cells; type: functional, cell-based; conditions: Homo sapiens, A2780, 96 h
[3] = Aqueous solubility of the compound at pH 6.5 for 24 hrs by HPLC-MS/MS; type: physicochemical
[4] = Efflux ratio of apparent permeability across basolateral to apical side over apical to basolateral side in human Caco2 cells at 2 uM incubated for 2 hrs; conditions: Caco-2
[5] = Aqueous solubility of the compound at pH 4 for 24 hrs by HPLC-MS/MS; type: physicochemical
[6] = Apparent permeability of the compound across apical side to basolateral side in human CaCo-2 cells at 2 uM incubated for 2 hrs; type: ADME, cell-based
In short: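 Caco-2 monolayers with TEER of at least 400 Ω·cm². Compound (predissolved in DMSO) added apically or basolaterally at a final 2 μM and incubated 2 h at 37 °C, in triplicate. Both compartments were sampled before and after, MeOH-precipitated and analysed by LC–MS/MS. Papp = (Vr/P0)(1/S)(P2/t).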

MOLM-13 [7] = experiment: cells; type: functional, cell-based; conditions: Homo sapiens, MOLM-13, 96 h
MOLM-13 [8] = experiment: Antitumor activity against human MOLM-13 cells xenografted in AML mouse model assessed as tumor volume by measuring T/C ratio at 15 mg/kg, iv qd; type: functional
In short: (§1)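 Nude mouse MOLM-13 AML xenograft. Compound dosed iv on the stated schedule, starting 5 days after tumor cell inoculation. Tumor volumes were followed. T/C ratio was taken from mean tumor volumes at the time point when the vehicle group was sacrificed, with significance tested against vehicle controls.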

MOLM-13 [9] = experiment: Antitumor activity against human MOLM-13 cells xenografted in AML mouse model assessed as tumor volume by measuring T/C ratio at 35 mg/kg, iv administered once in 3 days; type: functional; conditions: time 3 day; in short: as §1
[10] = Half life in Wistar-Han rat blood at 0.3 to 0.5 mg/kg, iv measured upto 24 hrs by HPLC with LC-MS/MS; type: ADME, organism-based; conditions: dose 0.3-0.5 mg/kg
[11] = Clearance in Wistar-Han rat blood at 0.3 to 0.5 mg/kg, iv measured upto 24 hrs by HPLC with LC-MS/MS; type: ADME, organism-based; conditions: dose 0.3-0.5 mg/kg
[12] = Volume of distribution at steady state in Wistar-Han rat blood at 0.3 to 0.5 mg/kg, iv measured upto 24 hrs by HPLC with LC-MS/MS; type: ADME, organism-based; conditions: dose 0.3-0.5 mg/kg, read-out: Vdss
[13] = Clearance in Wistar-Han rat Liver microsomes at 1 uM measured for 2 to 90 mins by LC-MS/MS; type: ADME, Microsome; conditions: time 2-90 min
MOLM-13 [14] = experiment: Antitumor activity against human MOLM-13 cells xenografted in AML mouse model assessed as tumor volume by measuring T/C ratio at 65 mg/kg, iv administered once in 5 days; type: functional; conditions: time 5 day; in short: as §1

Row | SMILES | Stability [1] | CLhep predicted at 1 µM [2] [mL/min/kg] | IC50 (A2780) [nM] | solubility at 24 h [3] [µg/mL] | solubility at 24 h [5] [µg/mL] | Papp A→B at 2 h, 2 µM [6] [×10⁻⁶ cm/s] | half-life [10] [min] | clearance [11] [mL/min/kg] | Vd [12] [L/kg] | also measured
1 | COc1cc(F)ccc1-c1nc(Nc2cc(F)c(F)c(CS(C)(=N)=O)c2)ncc1F (configuration not stated) | Stable | 41.7 |  |  |  |  |  |  |  | 
2 | COc1cc(F)ccc1-c1nc(Nc2cc(F)cc(CS(=N)(=O)CCCN)c2)ncc1F (configuration not stated) |  | 18.3 | 226 | 294 (≈ 632 µM) |  |  |  |  |  | 
3 | COc1cc(F)ccc1-c1nc(Nc2cc(F)c(F)c(CS(C)(=O)=NC#N)c2)ncc1F (configuration not stated) | Unstable | 55 | 37 | 0.2 (≈ 0.43 µM) |  |  |  |  |  | 
4 | COc1cc(F)ccc1-c1cc(Nc2cc(CS(C)(=N)=O)ccn2)ncn1 (configuration not stated) |  |  | 126 | 2 (≈ 5.16 µM) | 43 (≈ 111 µM) | 2.6 |  |  |  | efflux ratio at 2 h, 2 µM [4]: 9.3; IC50 (MOLM-13 [7]): 80 nM
5 | COc1cc(F)ccc1-c1nc(Nc2cc(F)cc(CS(C)(=N)=O)c2)ncc1F (stereo in doubt) |  |  |  |  | 30 (≈ 71 µM) | 16.8 | 60 | 21.7 | 1.6 | T/C (MOLM-13 [8]): 0.26; T/C (MOLM-13 [9]): 0.26; CLH ([2]; 1 µM): 31.7 mL/min/kg; CLH [13]: 26.7 mL/min/kg; T/C (MOLM-13 [14]): 0.34
6 | COc1cc(F)ccc1-c1nc(Nc2cc(F)cc(CS(C)(=N)=N)c2)ncc1F |  | 35 | 184 | 155 (≈ 368 µM) |  | 5 | 36 | 55 | 2.2 | 
